Source: the EternaBench riboswitch data

Assays:
[1] = system: MS2 coat protein; assay: apparent Kd, MS2 coat protein; higher = weaker binding; RNA-MaP array
How it was run: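 RNA designs were transcribed from sequenced DNA templates on an Illumina sequencing chip and then incubated at room temperature with fluorescently labeled MS2 coat protein at 1.5 nM to 3 μM, with or without input ligand, in Tris-HCl pH 7.5 buffer containing KCl, MgCl2, BSA, DTT, tRNA and Tween20. Incubation lasted 0.8–1.5 h at the lowest protein concentrations and 10–20 min at the highest. Apparent Kd is the median of binding-curve fits made for each cluster. Designs measured on fewer than 10 clusters were excluded.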

[2] = system: MS2 coat protein; assay: apparent Kd, MS2 coat protein; higher = weaker binding; RNA-MaP array; FMN 200 µM where present
How it was run: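 Stalled E. coli RNA polymerase produced the designs on Illumina sequencing-chip clusters. SNAP-549-labelled MS2 coat protein was added from 0.7 or 1.5 nM, doubling to 3 µM, without and then with constant ligand, in 100 mM Tris-HCl pH 7.5, 80 mM KCl, 4 mM MgCl2, BSA, DTT, yeast tRNA and Tween-20. The apparent Kd is the median of filtered per-cluster fits of green signal normalised to red-channel RNA signal and control-cluster median Fmax.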

[3] = designed as: ON switch for flavin mononucleotide, no ligand
[4] = ligand present: flavin mononucleotide, designed as: ON switch for flavin mononucleotide
[5] = designed as: OFF switch for flavin mononucleotide, no ligand
[6] = ligand present: flavin mononucleotide, designed as: OFF switch for flavin mononucleotide
[7] = designed as: OFF switch for theophylline, no ligand
[8] = ligand present: theophylline, designed as: OFF switch for theophylline

In the case of “AGACUCCUAGCAGGAUAUGUUCAAGGAACAAAGAGAACAUGAGGAUCACCCAUGUACACAUAUGAACAGAAGGGCUGAAGAAAA”, the “apparent Kd” value [1, 3] is reported as 8.24 nM and the “apparent Kd” value [1, 4] is reported as 6.66 nM.

In the case of “AGAUCGCAAUAAGGAUAUGCACCUAAGACUCAAAGAACUCUUGACAUGAGGAUCACCCAUGUAACGCAGAAGGUAUAUGACUCA”, the “apparent Kd” value [1, 3] is reported as 21 nM and the “apparent Kd” value [1, 4] is reported as 15.1 nM.

With “AGCAAGACCGAGUCCAAUAACAUGAGGAUCACCCAUGUGUUCGAGGAUAUUAGGACUGAUGGGACUAAGAAGGCGAUCCCUUGU” the “apparent Kd” value [1, 3] was 46.5 nM and the “apparent Kd” value [1, 4] was 37.2 nM.

With “AGCAAUACAUAAGGAUAUGACAUCCAAGAGGAAUCAGAAGGUAUGCAGGCGACAUGAGGAUCACCCAUGUAAUCAUGAGGCAAU” the “apparent Kd” value [1, 3] was 19.4 nM and the “apparent Kd” value [1, 4] was 15.8 nM.

“AGCUAUUCGGGUAAGGAUAUCGAUGUUGUUACAUGAGGAUCACCCAUGUUGCUCGACAUCAGUGACGAGAAGGUACAGCGUGGUAU” was tested, and the “apparent Kd” value [1, 3] was 8.89 nM and the “apparent Kd” value [1, 4] was 8.79 nM.

“AGGCCCUCACAUGAGGAUCACCCAUGUACGUACGCAGGUGGAAGAAGGCCGGUACAACCUAAUCCGGAGGAUAUUCGAAUUAAC” was tested, and the “apparent Kd” value [1, 5] was 372 nM and the “apparent Kd” value [1, 6] was 199 nM.

For “AGGUAGCGAGACUUACAUGAGGAUCACCCAUGUACCACGCGGAAGGAUAUAACGGCAGGCUUUGCUUAGAAGGUCCGCGGUACU”, the “apparent Kd” value [1, 5] was 26.9 nM and the “apparent Kd” value [1, 6] was 20.4 nM.

With “AGUACAUCGGAGAAGGUGCAAGGUUAGCUUUCGCAAGGAUAUCCACACCCUUAGUACAGUGCUACAUGAGGAUCACCCAUGUUA” the “apparent Kd” value [1, 5] was 10.1 nM and the “apparent Kd” value [1, 6] was 10.2 nM.

With “AGUCACAUGAGGAUCACCCAUGUGCCAGAACGAGGACCGGUACGGCCGCCACUCGAGGCGUCCGUCGACAAUAAUGUGAACUGCA” the “apparent Kd” value ([1]; designed as: ON switch for tryptophan, no ligand) was 10.7 nM and the “apparent Kd” value ([1]; ligand present: tryptophan, designed as: ON switch for tryptophan) was 12.1 nM.

“AGUGGGUUUCAGGAUAUAAUAUUAUCAACCAUAUUAGAAGGGAAUACAUGAGGAUCACCCAUGUUGAGUAUACG” was tested, and the “apparent Kd” value [1, 5] was 11.7 nM and the “apparent Kd” value [1, 6] was 9.38 nM.

In the case of “AGUUCACAGGUGAGGAUAUCGGAGCACACAGACAGCGAGAAGGCACAUGAGGAUCACCCAUGUGGUCAGAAAAC”, the “apparent Kd” value [1, 5] is reported as 8.73 nM and the “apparent Kd” value [1, 6] is reported as 10.8 nM.

In the case of “AGUUUUCCUGAGAAGGUGGAGGUCUUUCAUUGCCAAGGAUAUCAGACAACAAUGUAGCCCAAACAUGAGGAUCACCCAUGUCUC”, the “apparent Kd” value [1, 3] is reported as 70.7 nM and the “apparent Kd” value [1, 4] is reported as 42.1 nM.

In the case of “AUAUUUUUGUAAUGACAUGAGGAUCACCCAUGUAUCAAUGUAAGAAGGAGGAAAUAAACACGAUCCUAGGAUAUUAGGUGAUUA”, the “apparent Kd” value [1, 3] is reported as 44.5 nM and the “apparent Kd” value [1, 4] is reported as 35.3 nM.

In the case of “AUCAUGUUAGGAUAUACAAUGUAACGAUCAUUCUUGUAUGCGUAGAAGGAACAUGAGGAUCACCCAUGUGGAAG”, the “apparent Kd” value [1, 5] is reported as 43 nM and the “apparent Kd” value [1, 6] is reported as 46.8 nM.

With “AUCGAUAAGAAGAAGGUGUGACAUGAGGAUCACCCAUGUUAUUGAACAGCACAUGAUCACAGAUACAAGGAUAUUCUACGUAUG” the “apparent Kd” value [1, 5] was 24.4 nM and the “apparent Kd” value [1, 6] was 23.7 nM.

For “AUCGGCAGAAAAGAUACCAGAGUAAUACACAACAUGAGGAUCACCCAUGUACGGACAAUCCUCCCUUGGCAGCUUGUAACAGUAU”, the “apparent Kd” value ([1]; designed as: ON switch for theophylline, no ligand) was 47.8 nM and the “apparent Kd” value ([1]; ligand present: theophylline, designed as: ON switch for theophylline) was 26.9 nM.

“AUGCUGUGAGGAUAUCAGUCCCAGAAAAGCUGGCCGCUGACUGAGAAGGCACAUGAGGAUCACCCAUGUUCAAC” was tested, and the “apparent Kd” value [1, 5] was 10.2 nM and the “apparent Kd” value [1, 6] was 15.7 nM.

“CAAGAAUGACGUACAGAUAACAAUAACGAUACCAGUACAUCAUUAUACCCUUGGCAGCGUUUCACAUGAGGAUCACCCAUGUACA” was tested, and the “apparent Kd” value [1, 7] was 17.4 nM and the “apparent Kd” value [1, 8] was 18.4 nM.

For “CAAUGCGGUUAGGAUACCAGCGACACACACUUCUCACAACACAUGAGGAUCACCCAUGUCCGCCCUUGGCAGCCUUGACUAAGGU”, the “apparent Kd” value [1, 7] was 30.1 nM and the “apparent Kd” value [1, 8] was 146 nM.

For “CAAUGGGAACCAUAUGUUUACAUGAGGAUCACCCAUGUUACAUAGGAUAUCUCGGUUGGGUUCGUAGAGAAGGAUGUAGAGUAG”, the “apparent Kd” value [1, 5] was 5.28 nM and the “apparent Kd” value [1, 6] was 5.3 nM.

For “UUUUUGUGAGGAUAUCAGUAGUAAAUAAAUAAAAUUACUACUGAGAAGGCACAUGAGGAUCACCCAUGUUCCUU”, the “apparent Kd” value [2, 5] was 13.7 nM and the “apparent Kd” value [2, 6] was 33.4 nM.

With “UUUUUUAAGUAAGGAUAUCGGUCUUAGUUAGGUCGAGAAGGUACAUGAGGAUCACCCAUGUUGUUUUUUUUUUCUUUUUUUUUU” the “apparent Kd” value [2, 5] was 9.51 nM and the “apparent Kd” value [2, 6] was 14.1 nM.

With “UUUUUUAUGUAAGGAUAUCGAUUAUAUACACAUCCUACAUGAGGAUCACCCAUGUUUUAAUUUAUCGAGAAGGUACAUUGUCUG” the “apparent Kd” value [2, 3] was 34.1 nM and the “apparent Kd” value [2, 4] was 36.5 nM.

In the case of “UUUUUUUAAUAGAAGGAGGACUUCAUGAGGAUCACCCAUGUGUUAGUACUUAGGAUAUGUAAUAACAUGAGGAUCACCCAUGUC”, the “apparent Kd” value [2, 3] is reported as 51.9 nM and the “apparent Kd” value [2, 4] is reported as 48.7 nM.

With “UUUUUUUUGUGAGGAUAUACAACAUGAGGAUCACCCAUGUCAUGUUCAACAUGAGGAUCACCCAUGUAGAAGGCGCUUUUUUUU” the “apparent Kd” value [2, 5] was 281 nM and the “apparent Kd” value [2, 6] was 247 nM.

In the case of “UUUUUUUUUAGAGGAUAUAUUGUGUGUUAUAUAAUAGAAGGCUAAACAUGACAUGACACAUGAGGAUCACCCAUGUAUGUCCAU”, the “apparent Kd” value [2, 3] is reported as 22.7 nM and the “apparent Kd” value [2, 4] is reported as 18.2 nM.
